# From PubChem
# Statin myotox sup – protects C2C12 myotubes from simvastatin toxicity; AID 602340; actives 0.78% (n = 330,000); rescue of ATP level, % at 7.49 µM; ATP luminescence, 48 h; scaled: DMSO 0, geranylgeraniol control 100;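 active = mean ATP rescue above about 67%, or every replicate alone reaching that limit, limit read from the data, passing the limit was not always enough; inconclusive = no clear call, values can overlap the other calls; inactive = mean under the limit and some replicate under it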;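 also: myotubes were challenged with 10 µM simvastatin during compound exposure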
# Cneo AK release – causes C. neoformans cell lysis; adenylate kinase release luminescence, 4 h; normalised: neutral wells 0, clomiphene wells 100; lysis activity, % at 15 µM; actives 0.2% (n = 360,000); AID 651654;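 active = mean lysis activity across replicates of at least 80%, whatever share of replicates individually reach that level; inactive = mean lysis activity below 80%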
#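 Material: C. neoformans cells; Schedule: 4 h static compound exposure, 37 °C, read 1 h post-reagent; Measured by: adenylate kinase release luminescence; Read-out: signal increase indicating cell lysis; Controls: Clomiphene as positive lysis control.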
# ERp5 block – inhibitors of human ERp5 | ERp5 insulin aggregation, absorbance 650 nm, 90 min | AID 651711 | inhibition, % at 9.99 µM | actives 0.05% (n = 350,000);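 active = mean replicate inhibition above about 25%, with every replicate also reaching it, limit read from the data, passing the limit was not always enough; inconclusive = only one of those two criteria met; inactive = neither criterion met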
# F508del corr – correctors of CFTR F508del function in bronchial epithelial cells; CFBE cells, YFP halide quenching; stimulated with forskolin plus potentiator P3; % fluorescence drop versus neutral controls; activity (quench increase), % at 7.58 µM; actives 0.36% (n = 350,000);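 active = mean added fluorescence quench of at least 8% versus neutral control, with both replicates also reaching 8%; inconclusive = only one of the mean or replicate conditions met; inactive = mean below 8% and not both replicates reaching 8%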;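 also: cells transiently co-express mutant CFTR-F508del with the halide-sensitive YFP; corrector assay measuring rescue of mutant channel to the surface after 24 h compound exposure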
# DENV2 CPE rescue – protects cells from dengue virus 2 cytopathic effect; CPE inhibition, % at 9.99 µM; DENV2-infected cells, cytopathic effect rescue, plate reader; actives 1.7% (n = 350,000); AID 651640; in the data active = CPE inhibition above about 20%, passing the limit was not always enough; inconclusive = no clear call, values can overlap the other calls; tested in BHK-21 cells;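 also: 0% = median of neutral control wells and 100% = median of positive control wells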
# PDI inh – inhibitors of human protein disulfide isomerase. P07237. PDI insulin aggregation turbidity, A650, 90 min. inhibition, % at 10 µM. actives 0.052% (n = 350,000). AID 588391;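 active = mean inhibition across replicates of 30% or more, whatever share of single replicates reach that level; inconclusive = mean inhibition below 30% while every single replicate reaches 30%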
# Target sequence (P07237 whole entry, looked up): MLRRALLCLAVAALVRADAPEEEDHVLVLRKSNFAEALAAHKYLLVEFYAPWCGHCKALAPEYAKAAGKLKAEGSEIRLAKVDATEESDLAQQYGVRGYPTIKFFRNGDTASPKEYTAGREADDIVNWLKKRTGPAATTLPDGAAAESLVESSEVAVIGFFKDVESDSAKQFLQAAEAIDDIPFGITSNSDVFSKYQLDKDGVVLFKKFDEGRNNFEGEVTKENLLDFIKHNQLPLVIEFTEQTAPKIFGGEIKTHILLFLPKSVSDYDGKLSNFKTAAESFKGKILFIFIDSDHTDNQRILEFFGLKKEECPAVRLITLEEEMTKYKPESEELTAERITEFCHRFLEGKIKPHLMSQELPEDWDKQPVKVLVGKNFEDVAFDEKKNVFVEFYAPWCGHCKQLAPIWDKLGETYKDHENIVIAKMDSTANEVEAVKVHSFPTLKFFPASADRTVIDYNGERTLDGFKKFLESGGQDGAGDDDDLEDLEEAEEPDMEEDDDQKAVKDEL
# The depositor's hits bear a star; ? = inconclusive; · = no result shown. Hits are enriched below; roughly 2.3% of the tested compounds scored in any of these assays.
SMILES,Statin myotox sup,Cneo AK release,ERp5 block,F508del corr,DENV2 CPE rescue,PDI inh
C[C@H]1CN([C@@H](C)CO)C(=O)Cc2cc(NC(=O)Nc3cccc4ccccc34)ccc2O[C@@H]1CN(C)S(=O)(=O)c1ccccc1,3,1,-10,-1,-3,·
O=C(NCc1cccs1)c1ccccc1,-3,-1,·,·,·,0
COc1ccc(NS(=O)(=O)c2cc(NC(=O)Cc3c(F)cccc3Cl)ccc2OC)cc1,-13,-1,5,19*,10,5
COc1ccc(S(=O)(=O)N(C(=O)C(C)C)c2ccc3oc(=O)sc3c2)cc1,16,-6,-3,11*,4,-1
COC(=O)[C@H]1[C@H](CO)[C@H]2Cn3c(ccc(C4=CCCCC4)c3=O)[C@H]2N1Cc1cccnc1,·,·,-2,-2,26*,·
CC(C)NC(=O)N(C)C[C@@H]1OCCCC[C@H](C)Oc2ccc(NC(=O)CCC(F)(F)F)cc2C(=O)N([C@@H](C)CO)C[C@@H]1C,·,2,-4,-1,6,·
Cc1ccc(S(=O)(=O)Nc2ccc3c(c2)C(=O)N([C@@H](C)CO)C[C@@H](C)[C@H](CN(C)S(=O)(=O)c2cccs2)O3)cc1,100*,-1,-3,-1,-9,·
CC(=O)O[C@H]1C(=O)[C@]2(C)[C@H]([C@H](OC(=O)c3ccccc3)[C@]3(O)C[C@H](OC(=O)[C@H](O)[C@@H](NC(=O)c4ccccc4)c4ccccc4)C(C)=C1C3(C)C)[C@]1(OC(C)=O)CO[C@@H]1C[C@@H]2O,-20,0,2,10*,0,-14
C[C@@H]1CCCCO[C@H](CN(C)Cc2ccc(C(F)(F)F)cc2)[C@@H](C)CN([C@@H](C)CO)C(=O)c2cc(NC(=O)CCC(F)(F)F)ccc2O1,-99,1,3,-1,21*,·
O=C(C[C@@H]1CC[C@@H](NC(=O)c2cccnc2)[C@@H](CO)O1)NCCN1CCCCC1,6,93*,-4,7,5,·
C[C@H]1CN([C@@H](C)CO)C(=O)Cc2cc(NC(=O)Nc3ccc(F)cc3)ccc2O[C@H]1CN(C)S(=O)(=O)c1ccc(Cl)cc1,-202,4,12,0,43*,·
COCC(=O)Nc1ccc2c(c1)C(=O)N(C)C[C@@H](OC)[C@H](C)CN(C(=O)c1cnccn1)[C@H](C)CO2,-7,-3,0,0,5,·
Cn1cnc(S(=O)(=O)N2C[C@@H](O)COC[C@@H]3O[C@H](CC(=O)NCc4cc(F)cc(F)c4)CC[C@H]32)c1,-9,0,2,-1,0,·
CCOc1ccc(CNn2nnnc2N)cc1,119*,1,·,·,·,-5
C/C=C/c1ccc([C@H]2[C@@H](CO)N3C(=O)CN(C(=O)c4cccc(F)c4)C[C@@H]23)cc1,·,·,2,0,33*,·
COc1cccc(-c2ccc([C@H]3[C@H](CO)N4C(=O)CN(C(=O)C5CC5)C[C@@H]34)cc2)c1,·,·,-8,0,29*,·
Cc1noc(C)c1NC(=O)Nc1ccc2c(c1)C(=O)N(C)[C@H]1CC[C@H](CC(=O)N(C)C)O[C@@H]1CO2,19,3,-2,2,-6,·
CO[C@H]1CN(C)C(=O)c2cc(NS(=O)(=O)c3ccc(C)cc3)ccc2OC[C@H](C)N(C)C[C@H]1C,-10,116*,-2,1,10,·
Cc1ccc(S(=O)(=O)Nc2ccc3c(c2)CC(=O)N([C@H](C)CO)C[C@H](C)[C@@H](CN(C)C(=O)Nc2c(C)noc2C)O3)cc1,-1,-1,3,-2,-4,·
COc1ccccc1-c1c(C)nn2c(N3CCC4(CC3)OCCO4)cc(C)nc12,85*,6,·,·,·,-1
CCN(CC)C(=O)c1ccc(NS(=O)(=O)c2ccccc2)cc1,103*,-1,·,·,·,4
O=C(c1cccc(F)c1)N1CC2(C1)[C@H](c1ccccc1)[C@H](CO)N2C(=O)C1CCC1,·,·,10,1,6,·
COc1ccccc1CNC(=O)C[C@@H]1C[C@H]2c3cc(N(C)C)ccc3O[C@H]2[C@@H](CO)O1,-4,9,-7,1,47*,·
CN1CCC(=NNC(=O)CN(c2ccc(Oc3ccccc3)cc2)S(C)(=O)=O)CC1,110*,-1,-3,2,10,15
CC12CCC(=O)N1C(C(=O)Nc1nc(-c3ccccc3)cs1)CS2 (stereo not given),·,·,5,-4,29*,-4
SMILES,Statin myotox sup,Cneo AK release,ERp5 block,F508del corr,DENV2 CPE rescue,PDI inh
CC(C)CC#Cc1ccc2c(c1)O[C@H](CN(C)Cc1cncnc1)[C@H](C)CN([C@H](C)CO)S2(=O)=O,-2,-2,-4,0,-3,·
COc1ccc(CN(C)C[C@H]2OCCCC[C@H](C)Oc3ccc(NS(=O)(=O)c4ccc(F)cc4)cc3C(=O)N([C@H](C)CO)C[C@H]2C)cc1,·,-1,3,4,33*,·
CCCCN(C)CCNC(=O)c1nn(-c2ccc(OC)cc2)c(=O)c2c1c1ccccc1n2C,0,2,4,·,-1,-6
COc1cc(/C=C2/CC/C(=C/c3ccc(O)c(OC)c3)C2=O)ccc1O,·,·,2,3,6,0
C[C@@H]1CCCCO[C@@H](CN(C)C(=O)Cc2ccccc2)[C@@H](C)CN([C@@H](C)CO)C(=O)c2cc(NC(=O)Nc3ccc(C(F)(F)F)cc3)ccc2O1,-94,1,1,4,-3,·
COc1ccc(S(=O)(=O)Nc2ccc3c(c2)C(=O)N([C@H](C)CO)C[C@@H](C)[C@H](CN(C)S(=O)(=O)c2cccs2)OCCCC[C@H](C)O3)cc1,102*,-1,3,-3,3,·
CCCC(=O)NC(c1ccc(Cl)cc1)c1ccc2cccnc2c1O (stereo not given),-67,2,2,15*,4,-7
C[C@@H]1CN([C@H](C)CO)C(=O)c2cc(NS(=O)(=O)c3ccccc3)ccc2O[C@@H](C)CCCCO[C@H]1CN(C)Cc1ccncc1,·,1,-3,0,6,·
COc1cc(NC(=O)c2cccs2)c(OC)cc1NC(=O)c1cccs1,-7,2,·,·,·,-3
CO[C@H]1CN(C)C(=O)c2ccc(NC(=O)Nc3cccc(Cl)c3)cc2OC[C@H](C)N(C(=O)Nc2c(C)noc2C)C[C@@H]1C,·,·,2,-6,19,·
COc1cc(/C=C/C(=O)OCC(=O)Nc2cc(S(=O)(=O)N3CCCCC3)ccc2C)ccc1O,·,·,4,·,22*,0
O=C(c1cccc([N+](=O)[O-])c1)N1CCN(c2cccc(Cl)c2)CC1,·,·,·,·,·,-6
O=C(N[C@@H]1c2ccccc2CC[C@@H]1OCc1ccccc1)c1ccc(C(F)(F)F)cc1,-23,-2,2,2,69*,-1
COc1ccc(C2CC(c3c(O)cc(C)oc3=O)=NCCS2)c(OC)c1 (stereo not given),117*,-2,·,·,·,-11
Cc1ccc(S(=O)(=O)Nc2ccc3c(c2)C(=O)N([C@H](C)CO)C[C@H](C)[C@H](CN(C)S(=O)(=O)c2cn(C)cn2)O3)cc1,1,-2,4,0,17,·
O=C(O)C[C@@H]1C[C@H]2c3cc(NC(=O)C4CCC4)ccc3O[C@H]2[C@H](CO)O1,11,1,14,1,-3,·
Cc1ccc2c(CC(=O)NNC(=O)c3ccccc3)coc2c1,·,·,-1,·,3,-10
